Source: article PMC6289288 (Journal of hazardous materials, 2018)
Where two headings read alike, the source gives them in different places.

Assays:
Aliivibrio fischeri = assay: Microtox acute toxicity assay; format: cell-based; conditions: n=3, mean ± SD
Summary of the method: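 Aliivibrio fischeri bioluminescence assay, run in triplicate. A 2 mM stock was osmotically adjusted and then 1:1 serially diluted in Microtox diluent to 9 concentrations (3.5–889 μM). Diluent alone served as the toxicant-free control. Light output was read before mixing with bacteria and again at 5, 15 and 30 min. EC50 is the concentration halving bioluminescence relative to the control at each time point.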

[1] = tested on: Zebrafish (Danio rerio) embryos; assay: Zebrafish embryo developmental toxicity assay; format: in vivo; conditions: for Zebrafish mortality: 120 hpf
Summary of the method: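 Embryos with intact chorions were exposed from 6 to 120 hpf in embryo medium to 0.064–640 μM test compound. All wells contained 0.64% DMSO, and there were 32 embryos per concentration and control. Plates were kept at 28 °C in the dark. At 24 hpf, mortality, developmental delay, spontaneous movement and notochord were scored. At 120 hpf, mortality, edemas, morphological abnormalities, circulation, swim bladder and touch response were scored.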

[2] = tested on: H1299, a human lung cell line; assay: xCELLigence Real-Time Cell Analysis; format: cell-based; conditions: read-out: xCELLigence IC50 72 h; H1299, 72 h, n=3, mean ± SD
[3] = tested on: H1299, a human lung cell line; assay: MTS cytotoxicity assay; format: cell-based; conditions: read-out: MTS IC50 72 h; H1299, 72 h, mean ± SD, n = 2–7
[4] = Measured at pH 8; ref Palos Pacheco et al. [25]; cited from earlier work
[5] = laboratory settings; cited from earlier work
[6] = read-out: Microtox EC50 5 min, 5 min exposure
[7] = read-out: Microtox EC50 15 min, 15 min exposure
[8] = read-out: Microtox EC50 30 min, 30 min exposure

Compound	EC50 (Aliivibrio fischeri; [6]) [µM]	EC50 (Aliivibrio fischeri; [7]) [µM]	EC50 (Aliivibrio fischeri; [8]) [µM]	Zebrafish mortality ([1]; 640 μM, n = 32, exposure from 6 to 120 hpf)	Developmental effects (22 developmental endpoints) ([1]; 0.064–640 μM, 24 and 120 hpf)	IC50 [2] [µM]	IC50 [3] [µM]	Area [4] [Å^2 molecule^−1]	CMC [4] [µM]	Minimum Surface Tension [4] [mN m^−1]	Zebrafish mortality ([1]; 6.4 μM, n = 32) [%]	Biodegradability [5]
CCCCCCCC(CC(=O)O)OC(=O)CC(CCCCCCC)O[C@@H]1O[C@@H](C)[C@H](O)[C@@H](O)[C@H]1O (stereo partly drawn) [Rha-C10-C10 (R,R), rhamnosyl-β-hydroxydecanoyl-β-hydroxydecanoate]	78.7 ± 4	53.8 ± 3.3	47.3 ± 1.2	not associated with mortality	no developmental effects	122 ± 9.1	129.7 ± 1.1	119 ± 10	270 ± 77	28.1 ± 0.2		
CCCCCCCC(CC(=O)O)OC(=O)CC(CCCCCCC)O[C@@H]1O[C@@H](C)[C@H](O)[C@@H](O)[C@H]1O (stereo partly drawn) [Rha-C10-C10 (S,R), rhamnosyl-β-hydroxydecanoyl-β-hydroxydecanoate]	61.9 ± 4.7	39.6 ± 2.9	36.6 ± 2.9			111 ± 6.2	103 ± 31.9	105 ± 4	180 ± 24	28.5 ± 0.2		
CCCCCCCC(CC(=O)O)OC(=O)CC(CCCCCCC)O[C@@H]1O[C@@H](C)[C@H](O)[C@@H](O)[C@H]1O (stereo partly drawn) [Rha-C10-C10 (S,S), rhamnosyl-β-hydroxydecanoyl-β-hydroxydecanoate]	64.3 ± 8.5	42.6 ± 4.4	38.8 ± 3.7			108 ± 5.3	125 ± 18.6	94 ± 8	201 ± 51	29.5 ± 0.2	19	
CCCCC(CC)COC(=O)CC(C(=O)OCC(CC)CCCC)S(=O)(=O)O (stereo not shown) [bis-(2-ethylhexyl) sulfosuccinate (DOSS), bis-(2-ethylhexyl) sulfosuccinate]												biodegradable
